Reference: ChEMBL document CHEMBL1795285, “Facile fabrication of promising protein tyrosine phosphatase (PTP) inhibitor entities based on 'clicked' serine/threonine-monosaccharide hybrids” (Bioorg Med Chem, 2011)
The source made the active and inactive calls. The calls are words filed in the database; no cut-off is given here.

Key:
[1] = system: HCT-116; assay: Cytotoxicity against human HCT116 cells after 72 hrs by MTT assay; assay type: functional, cell-based; details: HCT-116, 72 h
How it was run: (§1)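 Cells seeded at 2000/well and held 24 h at 37 °C, 5% CO2 before treatment. After a 3 h MTT incubation, medium was replaced by DMSO. Absorbance read at 550 nm against a 690 nm reference, with OD taken as proportional to viable cell number.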

[2] = system: A549; assay: Cytotoxicity against human A549 cells after 72 hrs by MTT assay; assay type: functional, cell-based; details: A549, 72 h; how it was run: as §1
[3] = system: HeLa; assay: Cytotoxicity against human HeLa cells after 72 hrs by MTT assay; assay type: functional, cell-based; how it was run: as §1
[4] = target: Receptor-type tyrosine-protein phosphatase F (Homo sapiens, UniProt P10586); assay: Inhibition of human LAR
Sequence of Receptor-type tyrosine-protein phosphatase F (P10586 whole entry): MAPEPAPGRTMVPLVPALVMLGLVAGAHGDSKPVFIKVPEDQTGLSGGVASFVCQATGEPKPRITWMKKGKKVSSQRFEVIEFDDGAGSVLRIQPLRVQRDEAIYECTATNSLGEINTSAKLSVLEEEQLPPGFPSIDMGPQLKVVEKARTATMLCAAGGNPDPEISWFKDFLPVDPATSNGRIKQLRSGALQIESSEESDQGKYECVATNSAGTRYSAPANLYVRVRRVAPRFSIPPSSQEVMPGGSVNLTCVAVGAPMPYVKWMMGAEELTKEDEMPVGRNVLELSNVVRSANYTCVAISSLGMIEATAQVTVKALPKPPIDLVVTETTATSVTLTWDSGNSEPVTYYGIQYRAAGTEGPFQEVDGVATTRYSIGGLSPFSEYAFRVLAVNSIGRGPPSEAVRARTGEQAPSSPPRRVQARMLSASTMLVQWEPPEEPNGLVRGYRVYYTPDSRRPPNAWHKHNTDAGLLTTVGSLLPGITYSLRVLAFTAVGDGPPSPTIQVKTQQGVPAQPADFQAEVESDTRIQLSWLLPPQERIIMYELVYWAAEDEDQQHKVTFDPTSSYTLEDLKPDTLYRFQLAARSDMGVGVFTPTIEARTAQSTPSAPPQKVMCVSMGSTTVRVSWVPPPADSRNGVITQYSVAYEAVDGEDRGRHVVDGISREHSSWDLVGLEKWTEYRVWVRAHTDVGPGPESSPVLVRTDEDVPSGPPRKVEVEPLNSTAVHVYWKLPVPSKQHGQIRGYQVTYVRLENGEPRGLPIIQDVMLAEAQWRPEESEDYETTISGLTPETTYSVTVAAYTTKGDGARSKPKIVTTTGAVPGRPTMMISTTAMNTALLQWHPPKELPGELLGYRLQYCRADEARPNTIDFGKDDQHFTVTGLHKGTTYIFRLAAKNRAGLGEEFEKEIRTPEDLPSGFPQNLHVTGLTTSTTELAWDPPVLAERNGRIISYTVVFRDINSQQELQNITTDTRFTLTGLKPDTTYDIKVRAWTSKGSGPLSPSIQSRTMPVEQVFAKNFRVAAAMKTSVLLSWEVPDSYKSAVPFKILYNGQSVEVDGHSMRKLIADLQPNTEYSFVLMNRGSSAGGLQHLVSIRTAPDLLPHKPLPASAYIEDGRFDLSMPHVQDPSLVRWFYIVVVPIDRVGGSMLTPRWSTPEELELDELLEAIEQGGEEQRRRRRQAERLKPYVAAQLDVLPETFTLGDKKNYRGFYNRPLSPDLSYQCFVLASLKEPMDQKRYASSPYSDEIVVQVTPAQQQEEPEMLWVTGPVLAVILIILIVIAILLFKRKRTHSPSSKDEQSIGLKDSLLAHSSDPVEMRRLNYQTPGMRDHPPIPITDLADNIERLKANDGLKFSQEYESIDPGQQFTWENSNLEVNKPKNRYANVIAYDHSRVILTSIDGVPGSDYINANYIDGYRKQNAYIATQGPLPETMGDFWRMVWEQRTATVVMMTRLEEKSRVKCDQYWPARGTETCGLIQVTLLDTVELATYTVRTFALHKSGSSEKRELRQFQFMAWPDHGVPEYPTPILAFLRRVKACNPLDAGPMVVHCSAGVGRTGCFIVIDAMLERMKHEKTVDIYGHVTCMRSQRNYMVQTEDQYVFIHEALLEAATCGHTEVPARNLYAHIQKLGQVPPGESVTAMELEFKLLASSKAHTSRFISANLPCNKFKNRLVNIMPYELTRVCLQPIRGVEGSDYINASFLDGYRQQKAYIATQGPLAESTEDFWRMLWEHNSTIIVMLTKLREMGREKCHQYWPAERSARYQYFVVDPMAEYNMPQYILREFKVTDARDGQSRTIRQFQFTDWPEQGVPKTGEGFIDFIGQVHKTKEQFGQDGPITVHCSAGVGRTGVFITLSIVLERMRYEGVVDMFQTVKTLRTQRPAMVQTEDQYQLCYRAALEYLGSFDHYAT

[5] = target: Tyrosine-protein phosphatase non-receptor type 6 (Homo sapiens, UniProt P29350); assay: Inhibition of SHP1
Sequence of Tyrosine-protein phosphatase non-receptor type 6 (P29350 whole entry): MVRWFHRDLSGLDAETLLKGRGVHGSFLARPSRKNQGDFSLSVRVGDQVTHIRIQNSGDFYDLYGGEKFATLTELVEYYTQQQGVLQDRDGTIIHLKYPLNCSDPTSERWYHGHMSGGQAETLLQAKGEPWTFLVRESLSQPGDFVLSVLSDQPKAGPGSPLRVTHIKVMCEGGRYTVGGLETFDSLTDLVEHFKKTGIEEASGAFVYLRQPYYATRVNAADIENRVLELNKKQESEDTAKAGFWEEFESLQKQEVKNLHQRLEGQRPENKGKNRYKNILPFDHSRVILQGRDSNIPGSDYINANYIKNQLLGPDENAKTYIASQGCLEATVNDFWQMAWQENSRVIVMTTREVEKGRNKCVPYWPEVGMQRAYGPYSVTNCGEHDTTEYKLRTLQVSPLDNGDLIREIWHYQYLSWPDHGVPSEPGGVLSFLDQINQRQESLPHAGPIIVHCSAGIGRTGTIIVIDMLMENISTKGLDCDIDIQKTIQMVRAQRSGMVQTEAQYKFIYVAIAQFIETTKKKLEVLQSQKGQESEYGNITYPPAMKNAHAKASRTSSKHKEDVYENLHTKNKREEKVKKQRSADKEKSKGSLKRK

[6] = target: T1, Tyrosine-protein phosphatase non-receptor type 11 (Homo sapiens, UniProt Q06124); assay: Inhibition of SHP2
T1 sequence (Q06124 whole entry): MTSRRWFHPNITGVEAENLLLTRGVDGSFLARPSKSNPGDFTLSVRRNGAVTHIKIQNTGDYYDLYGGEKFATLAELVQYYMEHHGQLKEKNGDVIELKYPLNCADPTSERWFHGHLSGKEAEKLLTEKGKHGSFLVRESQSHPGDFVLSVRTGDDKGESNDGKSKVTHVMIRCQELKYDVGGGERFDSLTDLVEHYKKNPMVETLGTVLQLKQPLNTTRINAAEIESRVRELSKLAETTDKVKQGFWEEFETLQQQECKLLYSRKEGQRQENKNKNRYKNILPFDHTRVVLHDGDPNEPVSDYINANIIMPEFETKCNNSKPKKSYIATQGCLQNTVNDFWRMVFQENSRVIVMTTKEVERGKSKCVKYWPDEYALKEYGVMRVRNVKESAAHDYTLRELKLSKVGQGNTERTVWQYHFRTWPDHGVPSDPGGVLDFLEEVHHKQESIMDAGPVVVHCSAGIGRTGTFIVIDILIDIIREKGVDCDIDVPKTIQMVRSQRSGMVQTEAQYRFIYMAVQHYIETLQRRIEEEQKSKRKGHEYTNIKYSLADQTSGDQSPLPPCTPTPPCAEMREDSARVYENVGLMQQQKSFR

[7] = target: T2, M-phase inducer phosphatase 1 (Homo sapiens, UniProt P30304); assay: Inhibition of human CDC25A
T2 sequence (P30304 whole entry): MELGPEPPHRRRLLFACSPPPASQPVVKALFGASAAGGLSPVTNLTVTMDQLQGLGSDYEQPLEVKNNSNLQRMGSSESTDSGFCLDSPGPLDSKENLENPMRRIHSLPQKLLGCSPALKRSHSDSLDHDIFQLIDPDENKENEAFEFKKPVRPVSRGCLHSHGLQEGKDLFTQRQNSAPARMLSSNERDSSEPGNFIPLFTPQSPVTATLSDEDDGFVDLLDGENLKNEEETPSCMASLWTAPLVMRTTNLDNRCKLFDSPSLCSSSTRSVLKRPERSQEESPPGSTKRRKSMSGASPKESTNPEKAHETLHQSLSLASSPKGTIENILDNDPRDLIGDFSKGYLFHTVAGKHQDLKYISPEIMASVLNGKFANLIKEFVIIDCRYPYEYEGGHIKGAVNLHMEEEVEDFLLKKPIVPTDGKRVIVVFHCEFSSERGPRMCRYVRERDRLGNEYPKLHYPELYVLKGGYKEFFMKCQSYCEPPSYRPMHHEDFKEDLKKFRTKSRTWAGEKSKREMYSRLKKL

[8] = target: T3, M-phase inducer phosphatase 2 (Homo sapiens, UniProt P30305); assay: Inhibition of human Cdc25B
T3 sequence (P30305 whole entry): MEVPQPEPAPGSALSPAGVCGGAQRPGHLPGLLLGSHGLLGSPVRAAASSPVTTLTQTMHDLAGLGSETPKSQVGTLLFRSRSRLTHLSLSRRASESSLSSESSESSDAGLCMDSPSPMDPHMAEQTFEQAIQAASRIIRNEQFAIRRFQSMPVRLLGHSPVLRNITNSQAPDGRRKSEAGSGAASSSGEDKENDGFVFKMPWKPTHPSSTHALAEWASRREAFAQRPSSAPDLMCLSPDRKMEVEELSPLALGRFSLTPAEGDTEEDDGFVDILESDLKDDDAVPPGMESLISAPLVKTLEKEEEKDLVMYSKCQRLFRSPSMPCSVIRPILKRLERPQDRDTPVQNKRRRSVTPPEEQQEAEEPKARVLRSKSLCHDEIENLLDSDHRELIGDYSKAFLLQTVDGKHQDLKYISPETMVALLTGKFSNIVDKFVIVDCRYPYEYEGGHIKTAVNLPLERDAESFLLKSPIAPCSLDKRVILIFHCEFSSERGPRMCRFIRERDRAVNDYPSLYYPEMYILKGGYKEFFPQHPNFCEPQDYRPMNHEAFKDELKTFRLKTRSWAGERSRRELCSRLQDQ

[9] = target: T4, Tyrosine-protein phosphatase non-receptor type 2 (Homo sapiens, UniProt P17706); assay: Inhibition of TCPTP
T4 sequence (P17706 whole entry): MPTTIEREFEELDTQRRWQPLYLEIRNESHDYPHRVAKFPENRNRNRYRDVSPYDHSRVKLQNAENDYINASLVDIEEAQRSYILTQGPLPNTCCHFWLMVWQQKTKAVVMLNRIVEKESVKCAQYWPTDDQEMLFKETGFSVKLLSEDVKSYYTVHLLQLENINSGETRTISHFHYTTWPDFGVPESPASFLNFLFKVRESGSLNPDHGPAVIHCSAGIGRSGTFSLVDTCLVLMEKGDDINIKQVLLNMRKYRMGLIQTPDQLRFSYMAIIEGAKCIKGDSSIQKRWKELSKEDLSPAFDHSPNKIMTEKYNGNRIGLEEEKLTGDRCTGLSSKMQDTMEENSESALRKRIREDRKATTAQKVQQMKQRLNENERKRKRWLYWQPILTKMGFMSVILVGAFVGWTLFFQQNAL

[10] = target: T5, Tyrosine-protein phosphatase non-receptor type 1 (Homo sapiens, UniProt P18031); assay: Inhibition of human recombinant […] catalytic domain using pNPP substrate
T5 sequence (P18031 whole entry): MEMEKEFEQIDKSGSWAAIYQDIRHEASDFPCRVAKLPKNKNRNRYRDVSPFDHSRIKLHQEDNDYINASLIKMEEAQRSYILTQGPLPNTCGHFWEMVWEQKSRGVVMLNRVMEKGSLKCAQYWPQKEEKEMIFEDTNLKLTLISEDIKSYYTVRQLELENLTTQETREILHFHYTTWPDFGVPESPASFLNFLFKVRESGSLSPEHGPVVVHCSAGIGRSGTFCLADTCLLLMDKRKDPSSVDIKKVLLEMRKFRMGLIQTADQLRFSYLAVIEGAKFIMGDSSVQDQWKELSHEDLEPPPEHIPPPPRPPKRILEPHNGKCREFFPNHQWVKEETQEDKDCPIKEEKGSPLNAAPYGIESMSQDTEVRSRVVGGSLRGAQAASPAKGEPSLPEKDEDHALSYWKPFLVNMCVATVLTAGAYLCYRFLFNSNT
How it was run: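 Recombinant human PTP1B catalytic domain (30 nM) with 2 mM pNPP in 50 mM MOPS, pH 6.5, at 30 °C. Inhibitor diluted around the estimated IC50. Initial rate taken from the early linear part of the 405 nm trace over 2 min. IC50 from nonlinear fit of % inhibition vs [I] with a Hill-coefficient equation. Means of three experiments.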

[11] = target: T6, M-phase inducer phosphatase 2 (Homo sapiens) (UniProt P30305); assay: Mixed type inhibition of human Cdc25B using pNPP substrate at 30 degC and pH 6.5 by Eadie-Hofstee plot
T6 sequence (whole entry): T3 sequence (P30305 whole entry)

[12] = target: T5, Tyrosine-protein phosphatase non-receptor type 1; assay: Competitive inhibition of human recombinant […] catalytic domain using pNPP substrate at 30 degC and pH 6.5 by Eadie-Hofstee plot
How it was run: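 For the inhibition-mode study, 30 nM PTP1B was run in 50 mM MOPS, pH 6.5, at 30 °C. pNPP was varied in twofold dilutions up to 80 mM, at several inhibitor concentrations. pNP release was read at 405 nm.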

Row | Compound | IC50 [1] | IC50 [2] | IC50 [3] | IC50 [4] | IC50 [5] | IC50 [6] | IC50 [7] | IC50 [8] | IC50 [9] | IC50 [10] | inhibition [11] | Ki [12]
1 | CO[C@H]1O[C@H](Cn2cc(COC[C@H](NC(=O)OC(C)(C)C)C(=O)O)nn2)[C@H](OCc2ccccc2)[C@H](OCc2ccccc2)[C@H]1OCc1ccccc1 | > 120 µM | > 120 µM | > 120 µM | > 120 µM | > 120 µM | > 120 µM | > 120 µM | 20.6 µM | 54.9 µM | 20.9 µM | – | –
2 | CO[C@H]1O[C@H](Cn2cc(CO[C@@H](C)[C@H](NC(=O)OC(C)(C)C)C(=O)O)nn2)[C@@H](OCc2ccccc2)[C@H](OCc2ccccc2)[C@H]1OCc1ccccc1 | 33.5 µM | 62.8 µM | 69.5 µM | > 120 µM | > 120 µM | > 120 µM | 119 µM | 27.1 µM | 80.7 µM | 22.3 µM | – | –
3 | CO[C@H]1O[C@H](Cn2cc(CO[C@@H](C)[C@H](NC(=O)OC(C)(C)C)C(=O)O)nn2)[C@@H](OCc2ccccc2)[C@H](OCc2ccccc2)[C@@H]1OCc1ccccc1 | 32.2 µM | 57.2 µM | 53.7 µM | > 120 µM | > 120 µM | > 120 µM | 51.6 µM | 12.2 µM | 105 µM | 26 µM | – | –
4 | CC(C)(C)OC(=O)N[C@@H](COCc1cn([C@@H]2O[C@H](CO)[C@@H](O)[C@H](O)[C@H]2O)nn1)C(=O)O | – | – | – | > 120 µM | > 120 µM | > 120 µM | – | > 120 µM | – | > 120 µM | – | –
5 | CO[C@H]1O[C@H](Cn2cc(COC[C@H](NC(=O)OC(C)(C)C)C(=O)O)nn2)[C@@H](OCc2ccccc2)[C@H](OCc2ccccc2)[C@@H]1OCc1ccccc1 | 32.3 µM | 97.3 µM | 54.2 µM | > 120 µM | > 120 µM | > 120 µM | 26.8 µM | 8.2 µM | 89.2 µM | 18.5 µM | – | –
6 | CC(C)(C)OC(=O)N[C@@H](COCc1cn([C@@H]2O[C@H](COCc3ccccc3)[C@@H](OCc3ccccc3)[C@H](OCc3ccccc3)[C@H]2OCc2ccccc2)nn1)C(=O)O | 12.8 µM | 35.2 µM | 25.3 µM | > 120 µM | 40.4 µM | 47.6 µM | 24.3 µM | 6.2 µM | 12.5 µM | 5.9 µM | Active | 3.9 µM
7 | C[C@H](OCc1cn([C@@H]2O[C@H](COCc3ccccc3)[C@@H](OCc3ccccc3)[C@H](OCc3ccccc3)[C@H]2OCc2ccccc2)nn1)[C@H](NC(=O)OC(C)(C)C)C(=O)O | 12 µM | 25.3 µM | 31.5 µM | > 120 µM | > 120 µM | > 120 µM | 53 µM | 11.6 µM | 38.6 µM | 7.1 µM | – | –
8 | CO[C@H]1O[C@H](Cn2cc(CO[C@@H](C)[C@H](NC(=O)OC(C)(C)C)C(=O)O)nn2)[C@H](OCc2ccccc2)[C@H](OCc2ccccc2)[C@H]1OCc1ccccc1 | 36.6 µM | 108 µM | 56.4 µM | > 120 µM | > 120 µM | > 120 µM | > 120 µM | 31.1 µM | > 120 µM | 15.3 µM | – | –
9 | CO[C@H]1O[C@H](Cn2cc(COC[C@H](NC(=O)OC(C)(C)C)C(=O)O)nn2)[C@@H](OCc2ccccc2)[C@H](OCc2ccccc2)[C@H]1OCc1ccccc1 | 46.3 µM | 120 µM | 75.4 µM | > 120 µM | > 120 µM | > 120 µM | > 120 µM | 67.5 µM | > 120 µM | 67.8 µM | – | –
